Here are results for 32 molecules from ChEMBL document CHEMBL1799988, “Novel chalcone derivatives as potent Nrf2 activators in mice and human lung epithelial cells” (J Med Chem, 2011).

Active and inactive are the calls of the source. No cut-off for these calls is given here.

In series [1] the test system is Mus musculus. Nature of the series: Induction of Nrf2-mediated GCLM gene expression in small intestine of C57BL/6 mouse at 50 mg/kg, po administered as single dose measured after 24 hrs by RT-PCR analysis related to control. It counts as functional. In outline: (§1)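 Male C57BL/6 mice (7 weeks, AIN 76A diet; n=4) given a single 50 mg/kg oral gavage of compound, sulforaphane, or vehicle (10% DMSO + 10% Cremophor EL + 80% PBS). Small intestine harvested 24 h later; GCLM and NQO1 mRNA measured by TaqMan qRT-PCR with β-actin normalization.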

The target in series [2] is T1, Nuclear factor erythroid 2-related factor 2 (Homo sapiens) (UniProt Q16236).
T1 sequence (whole entry): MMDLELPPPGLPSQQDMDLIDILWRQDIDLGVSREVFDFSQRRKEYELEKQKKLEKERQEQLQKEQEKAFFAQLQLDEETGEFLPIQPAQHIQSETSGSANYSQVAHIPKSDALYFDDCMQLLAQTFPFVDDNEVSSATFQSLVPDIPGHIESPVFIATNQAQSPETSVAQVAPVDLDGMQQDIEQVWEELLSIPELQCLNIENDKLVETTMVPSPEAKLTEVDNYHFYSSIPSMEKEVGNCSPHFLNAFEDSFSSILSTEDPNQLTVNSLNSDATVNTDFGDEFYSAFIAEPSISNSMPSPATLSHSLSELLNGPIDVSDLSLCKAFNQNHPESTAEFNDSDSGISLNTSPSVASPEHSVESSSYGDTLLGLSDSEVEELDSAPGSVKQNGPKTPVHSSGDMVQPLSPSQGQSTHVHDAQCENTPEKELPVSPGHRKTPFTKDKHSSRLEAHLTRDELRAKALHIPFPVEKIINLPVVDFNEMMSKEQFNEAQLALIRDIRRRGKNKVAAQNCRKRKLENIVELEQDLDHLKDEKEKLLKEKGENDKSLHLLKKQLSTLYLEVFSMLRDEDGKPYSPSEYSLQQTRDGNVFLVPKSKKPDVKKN
The series can be described thus: Induction of Nrf2-mediated GCLM gene expression in human BEAS2B cells at 10 uM after 16 hrs by RT-PCR analysis relative to untreated control. It counts as functional, cell-based. The essentials: (§2)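 Beas-2B cells (DMEM:F12, 10% FBS) plated 24 h, then exposed to 10 µM compound in DMSO (final ≤0.1%) for 16 h; sulforaphane as positive control. Total RNA extracted, reverse transcribed with random hexamers, GCLM and NQO1 mRNA quantified by TaqMan qRT-PCR, fold change vs DMSO. Representative of 3 independent experiments, quadruplicate wells.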

Series [3] can be described thus: Cytotoxicity against human BEAS2B cells assessed as cell viability after 24 hrs by MTT assay. The format is cell-based, BEAS-2B. Set-up: concentration or dose not given beside the values. The settings on record: read-out: Activity. The essentials: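 Beas-2B cells treated with compound or DMSO vehicle (0.1%) for 24 h; MTT (5 mg/ml in serum-free medium) added for the last 4 h, formazan dissolved in DMSO after PBS wash, absorbance read at 570 nm. Viability also checked by trypan blue exclusion.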
Background: Formazan colour is commonly taken as a measure of viable cells.

The target of series [4] is T1, Nuclear factor erythroid 2-related factor 2 (Homo sapiens). Nature of the series: Induction of Nrf2-mediated NQO1 gene expression in human BEAS2B cells at 10 uM after 16 hrs by RT-PCR analysis relative to untreated control. The format is functional, cell-based. In outline:
as §2

Series [5] has as its system Mus musculus. The series can be described thus: Induction of Nrf2-mediated NQO1 gene expression in small intestine of C57BL/6 mouse at 50 mg/kg, po administered as single dose measured after 24 hrs by RT-PCR analysis related to control. The format is functional. The essentials:
as §1

Series [6] deals with T1, Nuclear factor erythroid 2-related factor 2 (Homo sapiens). Nature of the series: Induction of Nrf2-mediated GCLM gene expression in human BEAS2B cells at […] 24 hrs by RT-PCR analysis. It counts as functional, cell-based. In outline:
(§3)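 Beas-2B cells co-incubated with 10 µM compound with or without N-acetylcysteine (10 mM); cells harvested 24 h later. GCLM, NQO1 and HO-1 mRNA quantified by TaqMan qRT-PCR, normalized to β-actin. Representative of 3 independent experiments, triplicate wells.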

For series [7] the target is unchanged. The series can be described thus: Induction of Nrf2-mediated NQO1 gene expression in human BEAS2B cells at […] 24 hrs by RT-PCR analysis. It counts as functional, cell-based. The essentials:
as §3

Series [8] has the same target. The series can be described thus: Induction of Nrf2-mediated HO1 gene expression in human BEAS2B cells at […] 24 hrs by RT-PCR analysis. It counts as functional, cell-based. The essentials: as §3

Take `COc1ccc(C(=O)/C=C/c2ccccc2C(F)(F)F)c(OC)c1`: the outcome in the series on Mus musculus [1] and in the series on Mus musculus [5] was Active. Also, the fold change (FC) in series [2] turned out to be 5.4; in series [4], 4.5. For the same molecule, the viability at 24 h in series [3] was 105%.

With `COc1ccc(C(=O)/C=C/c2ccccc2C(F)(F)F)c(OC)c1OC`, the outcome in the series on Mus musculus [1] and in the series with Mus musculus [5] was Active. Besides, the fold change (FC) in series [2] is 5.4; in series [4], 4.1. In addition, the viability at 24 h in series [3] was determined as 102%.

In the case of `O=C(/C=C/c1ccccc1C(F)(F)F)c1ccccc1`, the outcome in the series with Mus musculus [1] and in the series with Mus musculus [5] was Active. The fold change (FC) in series [2] is 5; in series [4] it was 5.3. In addition, the viability at 24 h in series [3] amounted to 145%.

`COc1ccc(C(=O)/C=C/c2ccccc2[N+](=O)[O-])cc1`: the fold change (FC) in series [2] was 4.6; in series [4] it was 4.3. The viability at 24 h in series [3] was determined as 93.2%.

Regarding `COc1ccc(C(=O)/C=C/c2ccc(C(F)(F)F)cc2)c(OC)c1OC`, the fold change (FC) in series [2] was 4.1; in series [4] it was 3.9. For the same molecule, the viability at 24 h in series [3] worked out at 100%.

Take `COc1cccc(C(=O)/C=C/c2ccccc2C(F)(F)F)c1`: the result in the series on Mus musculus [1] and in the series with Mus musculus [5] was Active. The fold change (FC) in series [2] was 5.6; in series [4], 4.3. In series [3], the viability at 24 h stood at 96.6%.

On to `COc1ccc(OC)c(C(=O)/C=C/c2ccc(C(F)(F)F)cc2)c1`, for which the fold change (FC) in series [2] turned out to be 4.1; in series [4], 4. Also, the viability at 24 h in series [3] turned out to be 91.6%.

Regarding `COc1cc(OC)cc(C(=O)/C=C/c2cccc(C(F)(F)F)c2)c1`, the fold change (FC) in series [2] is 3.8; in series [4], 3.9. Besides, in series [3], the viability at 24 h stood at 108%.

Turning to `COc1cc(OC)cc(C(=O)/C=C/c2ccccc2C(F)(F)F)c1`, the fold change (FC) in series [2] was found to be 4; in series [4] it was 3.7. Also, the viability at 24 h in series [3] is 87.1%.

On to `COc1ccc(C(=O)/C=C/c2ccccc2C(F)(F)F)cc1`, for which the result in the series with Mus musculus [1] and in the series on Mus musculus [5] was Active. Besides, the fold change (FC) in series [2] worked out at 5.4; in series [4], 4.6. In series [3], the viability at 24 h was determined as 96%.

For the molecule `COc1ccccc1C(=O)/C=C/c1ccc(C(F)(F)F)cc1`, the fold change (FC) came out at 4.3 in series [2] and 5.4 in series [4]. The viability at 24 h in series [3] was found to be 91%.

In the case of `COc1ccc(C(=O)/C=C/c2ccc(C(F)(F)F)cc2)c(OC)c1`, the fold change (FC) in series [2] is 5; in series [4], 4.8. Further, the viability at 24 h in series [3] is 92.6%.

Consider `CC(=O)N[C@@H](CS)C(=O)O`, for which the result in series [6], in series [7] and in series [8] was inactive.

As to `COc1ccc(C(=O)/C=C/c2ccc(C(F)(F)F)cc2)cc1`, the fold change (FC) in series [2] is 3.5; in series [4] it was 4.6. In series [3], the viability at 24 h was 104%.

Consider `COc1cccc(OC)c1C(=O)/C=C/c1ccc(C(F)(F)F)cc1`, for which the fold change (FC) in series [2] stood at 1.4; in series [4] it was 0.6.

For the molecule `COc1ccc(C(=O)/C=C/c2ccccc2)cc1OC`, the fold change (FC) in series [2] was determined as 2.3; in series [4], 2.5.

Turning to `COc1cc(C(=O)/C=C/c2ccc(C(F)(F)F)cc2)cc(OC)c1OC`, the fold change (FC) was 4.1 in series [2] and 3.7 in series [4].

Consider `COc1ccc(C(=O)/C=C/c2ccccc2[N+](=O)[O-])cc1OC`, for which the fold change (FC) was 2.3 in series [2] and 2.7 in series [4].

Consider `COc1cccc(C(=O)/C=C/c2cccc(C(F)(F)F)c2)c1`, for which the fold change (FC) in series [2] came out at 4.6; in series [4] it was 3.5. Also, in series [3], the viability at 24 h turned out to be 95.3%.

In the case of `COc1ccccc1C(=O)/C=C/c1cccc(C(F)(F)F)c1`, the results for the fold change (FC) in series [2] and in series [4] were 3.9 and 2.9, respectively.

For the molecule `COc1ccc(C(=O)/C=C/c2ccccc2[N+](=O)[O-])c(OC)c1`, the fold change (FC) in series [2] is 2.7; in series [4] it was 3.3.

For the molecule `COc1ccccc1C(=O)/C=C/c1ccccc1`, the fold change (FC) was determined as 3.6 in series [2] and 3.2 in series [4].

`C[S+]([O-])CCCCN=C=S` (stereo not given) [SULFORAPHANE]: the result with Mus musculus [1] and in the series with Mus musculus [5] was Active. The fold change (FC) in series [2] amounted to 2.7; in series [4] it was 3.6. Moreover, the viability at 24 h in series [3] came out at 97.3%.

With `COc1cccc(OC)c1C(=O)/C=C/c1ccccc1[N+](=O)[O-]`, the fold change (FC) was determined as 4.1 in series [2] and 3.7 in series [4]. The viability at 24 h in series [3] was found to be 75.8%.

`COc1ccc(OC)c(C(=O)/C=C/c2ccccc2)c1`: the fold change (FC) was found to be 3 in series [2] and 2.6 in series [4].

Turning to `COc1cc(OC)cc(C(=O)/C=C/c2ccccc2[N+](=O)[O-])c1`, the fold change (FC) in series [2] came out at 3.4; in series [4], 4.1. Besides, the viability at 24 h in series [3] stood at 90.9%.

Turning to `COc1cc(C(=O)/C=C/c2ccccc2C(F)(F)F)cc(OC)c1OC`, the results for the fold change (FC) in series [2] and in series [4] were 3 and 3.1, respectively.

With `COc1ccc(C(=O)/C=C/c2ccccc2C(F)(F)F)cc1OC`, the fold change (FC) in series [2] stood at 4.3; in series [4], 2.7.

On to `COc1cc(OC)c(C(=O)/C=C/c2ccccc2C(F)(F)F)c(OC)c1`, for which the result with Mus musculus [1] and in the series with Mus musculus [5] was Active. The fold change (FC) came to 4.4 in series [2] and 4.3 in series [4]. The viability at 24 h in series [3] was 145%.

Consider `COc1cc(OC)cc(C(=O)/C=C/c2ccccc2)c1`, for which the fold change (FC) in series [2] was 3; in series [4], 2.4.

For `COc1cccc(OC)c1C(=O)/C=C/c1ccccc1C(F)(F)F`, the outcome in the series with Mus musculus [1] and in the series with Mus musculus [5] was Active. Moreover, the fold change (FC) in series [2] was 5.7; in series [4], 5.3. In addition, the viability at 24 h in series [3] was 101%.

As for `COc1ccc(C(=O)/C=C/c2cccc(C(F)(F)F)c2)cc1`, the fold change (FC) in series [2] stood at 2.7; in series [4] it was 2.8.
